In ChEMBL document CHEMBL4765486, “Novel Nonsecosteroidal Vitamin D Receptor Modulator Combined with Gemcitabine Enhances Pancreatic Cancer Therapy through Remodeling of the Tumor Microenvironment” (J Med Chem, 2021):
Activity calls are given as the source filed them. Unless noted, no cut-off for these calls is given here.

Columns and labels:
LTC-14 [1] = experiment: Inhibition of rat LTC-14 cells activation assessed as inhibition of PDGFB mRNA expression at 0.5 uM treated under conditioned media of DSL-6A/C1 cells for 24 hrs by q-PCR analysis; assay type: functional, cell-based
In short: (§1)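 LTC-14 PSCs were exposed for 24 h to conditioned medium from rat DSL-6A/C1 cancer cells containing compound at 0.5 μM. Pdgfa, Pdgfb, Fgf2, Hgf and Periodin mRNA were quantified by RT-qPCR. Three repeats, mean ± SD versus CM alone.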

[2] = biological target: T1, Vitamin D3 receptor (Homo sapiens) (UniProt P11473); experiment: Binding affinity to VDR (unknown origin) at 1 uM by fluorescence polarization assay relative to calcipotriol; details: filed as agonist
T1 sequence (whole entry): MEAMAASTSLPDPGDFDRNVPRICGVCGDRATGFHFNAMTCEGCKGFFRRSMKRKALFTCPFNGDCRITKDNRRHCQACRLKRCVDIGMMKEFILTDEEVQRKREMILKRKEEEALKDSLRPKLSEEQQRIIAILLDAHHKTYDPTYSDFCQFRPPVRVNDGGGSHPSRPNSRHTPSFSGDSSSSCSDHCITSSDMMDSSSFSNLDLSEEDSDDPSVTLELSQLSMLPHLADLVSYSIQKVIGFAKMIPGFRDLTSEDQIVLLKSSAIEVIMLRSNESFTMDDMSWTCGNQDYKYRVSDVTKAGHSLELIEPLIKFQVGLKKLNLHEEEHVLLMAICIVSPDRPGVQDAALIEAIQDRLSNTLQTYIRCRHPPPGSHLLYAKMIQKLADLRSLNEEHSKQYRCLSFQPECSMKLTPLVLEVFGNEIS
In short: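 PolarScreen VDR competitor fluorescence polarization assay with compounds at 1 μM in triplicate. Read-out used 535 nm excitation and 590 nm emission filters.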

[3] = Cytotoxicity against rat LTC-14 cells assessed as reduction in cell proliferation incubated for 24 hrs by MTT assay; assay type: cell-based; details: LTC-14, 24 h
Vitamin D3 receptor = biological target: T2, Vitamin D3 receptor (Homo sapiens, UniProt P11473); experiment: Binding affinity to VDR (unknown origin) by fluorescence polarization assay
T2 sequence (P11473 whole entry): T1 sequence (whole entry)
In short: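 Competitive VDR binding was measured by PolarScreen fluorescence polarization, in triplicate.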

DSL-6A/C1 [4] = experiment: (§2) Potentiation of gemcitabine-induced antitumor activity against luciferase-tagged rat DSL-6A/C1 cells and GFP-tagged LTC-14 cells co-inoculated in orthotropic xenograft BALB/c nude mouse model of pancreatic cancer assessed as inhibition of collagen deposition at 500 ug/kg, ip administered once every 3 days for 12 days coadministered with gemcitabine at 100 mg/kg and measured after 3 days post last dose by Masson staining based assay; assay type: functional, organism-based; details: dose 500.0 µg/kg, time 12.0 day
In short: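 In the same orthotopic co-inoculation model, mice received gemcitabine 100 mg/kg ip every 3 days plus compound 500 μg/kg ip for 12 days. Animals were sacrificed 3 days after the last dose. Pancreatic tumour sections were stained with H&E for tissue structure and with Masson's trichrome for collagen deposition, imaged at ×100.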

[5] = Cytotoxicity against rat DSL-6A/C1 cells assessed as reduction in cell proliferation at 0.5 uM incubated for 24 hrs by MTT assay; assay type: cell-based; details: dsl-6a/c1, 24 h
LTC-14 [6] = experiment: Inhibition of rat LTC-14 cells interaction with DSL-6A/C1 cells in conditioned media assessed as inhibition of POSTN protein expression at 0.5 uM measured after 24 hrs by Western blot analysis; assay type: functional, cell-based
In short: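 LTC-14 cells were treated for 24 h with DSL-6A/C1 conditioned medium plus compound (0.5 μM). Proteins were separated on 10% SDS-PAGE, transferred to PVDF and probed with rabbit anti-PDGF-A or anti-POSTN, with β-actin as loading reference.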

LTC-14 [7] = experiment: Inhibition of rat LTC-14 cells activation assessed as inhibition of PDGFA mRNA expression at 0.5 uM treated under conditioned media of DSL-6A/C1 cells for 24 hrs by q-PCR analysis; assay type: functional, cell-based; in short: as §1
LTC-14 [8] = experiment: Inhibition of rat LTC-14 cells activation assessed decrease in TGF-beta1 induced collagen 1 protein expression at 0.5 uM incubated for 24 hrs by Western blot analysis; assay type: functional, cell-based
In short: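 LTC-14 cells were treated for 24 h with compound (0.5 μM) plus TGF-β1 (0.5 ng/mL in the text, 5 ng/mL in the methods). Lysates were run on 10% SDS-PAGE, transferred to PVDF and probed with rabbit anti-collagen I, with β-actin as reference. Bands were quantified by densitometry versus TGF-β1 alone.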

DSL-6A/C1 [9] = experiment: as §2, with “reduction in tumor volume” for “inhibition of collagen deposition”, “IVIS optical imaging analysis” for “Masson staining based assay”; assay type: functional, organism-based; details: dose 500.0 µg/kg, time 12.0 day
In short: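 DSL-6A/C1-luci and LTC-14-GFP cells were co-inoculated orthotopically into the pancreas of nude mice, n=5 per group. Treatment began 7 days after grafting (methods) or 14 days (text). Gemcitabine 100 mg/kg ip every 3 days, alone or with compound 500 μg/kg or calcipotriol 60 μg/kg in ethanol/polyoxyethylene castor oil/saline (1:1:18), for 12 days. Tumour growth was followed by bioluminescence imaging.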

- RBA [2]: 89%
- IC50 (Vitamin D3 receptor): 57.2 nM
Structure (SMILES): CCn1cc(C(CC)(CC)c2ccc(OCC(C)O)c(C)c2)cc1C(=O)NCCN1CCN(C)CC1 (stereo not given)
- inhibition (LTC-14 [1]): Active
- IC50 [3]: > 10000 nM
- Activity (DSL-6A/C1 [4]): Active
- Activity [5]: Non-Toxic
- inhibition (LTC-14 [6]): Active
- inhibition (LTC-14 [7]): Active
- inhibition (LTC-14 [8]): Active
- TGI (DSL-6A/C1 [9]): Active
